Ecoli rRNA inh: selective bacterial rRNA inhibition in E. coli; E. coli WT GFP vs humanized-ribosome RFP mutants, fluorescence, 24 h; active compounds read low; DMSO median 0, no signal -100; GFP signal change (wild-type ribosome), % (concentration not given with the values); 350,000 tested, 1.6% active;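 active = significant combined selectivity score with lowered wild-type GFP, culture density cut under 30%, mutant RFP and density less affected; inactive = any of these conditions unmet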
PGC1a acetyl inh: modulators of PGC1a acetylation. AID 651687. inhibition, % at 15.6 µM. U2OS PGC1a acetylation, AlphaScreen anti-acetyl-lysine; with virally co-expressed GCN5 acetyltransferase. 350,000 tested, 0.17% active;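 active = every replicate shows inhibition of at least 40%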;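 note: 0% = neutral control wells and 100% = positive control wells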
Cneo AK release: causes C. neoformans cell lysis | adenylate kinase release luminescence, 4 h; normalised: neutral wells 0, clomiphene wells 100 | lysis activity, % at 15 µM | 360,000 tested, 0.2% active | AID 651654;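 active = mean lysis activity across replicates of at least 80%, whatever share of replicates individually reach that level; inactive = mean lysis activity below 80%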
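Test system: log-phase Cryptococcus neoformans yeast cells; Quantity: yeast cell density of 5 × 10^6 cells/mL; Buffer or medium: YPD; Doses: single compound concentration per well; Timing: 4 h at 37 °C static, read 1 h later; Measured by: AK luminescence; Read-out basis: lysis from increased AK signal; Control set: Clomiphene as positive control.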
Vif inh: HIV Vif inhibition | HEK293T cells, Vif self-association by quenched fluorescence, imaging, 24 h | inhibition, % at 7.49 µM | 340,000 tested, 0.35% active | AID 602346; in the data active = inhibition above about 50%, passing the limit was not always enough
PglD DTNB: inhibitors of Campylobacter jejuni PglD acetyltransferase; purified PglD enzyme, DTNB colorimetric CoA detection; inhibition, % at 12.5 µM; 360,000 tested, 0.098% active; in the data active = inhibition above about 16%, passing the limit was not always enough
FGF22 binding: binders of recombinant human FGF22 by thermal shift; 340,000 tested, 1.5% active; Q9HCT0; activity (Tm shift, normalised), % at 9.99 µM; SYPRO orange fluorescence; percent of sucrose octasulfate shift, DMSO zero; AID 651658;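 active = mean Tm shift, scaled 0 neutral to 100 positive control, at about 1.3% or above, every replicate too, limit read from the data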
Target sequence (Q9HCT0 whole entry, looked up): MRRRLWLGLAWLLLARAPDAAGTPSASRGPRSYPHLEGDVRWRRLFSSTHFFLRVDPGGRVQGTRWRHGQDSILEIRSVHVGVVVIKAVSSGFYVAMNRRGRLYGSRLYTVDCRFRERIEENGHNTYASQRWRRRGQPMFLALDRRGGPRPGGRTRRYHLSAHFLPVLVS
* marks the source's active call; other numbers are inactive results; . = no result given. A selection: hits, their analogues and other compounds. The true share with any hit is near 2.9%.

SMILES	Ecoli rRNA inh	PGC1a acetyl inh	Cneo AK release	Vif inh	PglD DTNB	FGF22 binding
O=C(C1CC1)N1CC2(C1)[C@H](c1ccccc1)[C@H](CO)N2Cc1cncnc1	4	2	.	.	.	0
CCOC(=O)c1cc(OC(=O)c2cccs2)n(-c2ccccc2)n1	-18*	12	1	5	1	0
CN1C(=O)c2cc(NC(=O)C3CC3)ccc2OC[C@@H]2O[C@@H](CC(=O)NCc3ccccc3F)CC[C@H]21	2	.	.	.	.	.
CN(C)c1ccc(/C=N/NC(=O)c2ccc3nc[nH]c3c2)cc1	-8	11	.	-4	.	1
CS(=O)(=O)N1CCc2cc(C(=O)Nc3ccc(Cl)cc3)ccc21	9	-2	-1	-3	-3	.
O=[N+]([O-])c1ccc(NN=C(C2CC2)C2CC2)c([N+](=O)[O-])c1	-21*	4	2	.	-2	0
FC(F)(F)c1ccccc1CNCc1ccncc1	15	.	1	-5	0	0
O=C1NCC(COc2cccc3ccccc23)O1 (configuration not stated)	-7	.	.	-6	.	0
CN1CCS/C1=C/C=C1/SC(=S)N(Cc2ccccc2)C1=O	-36	.	.	52*	.	0
COc1ccc(Nc2nc(N)c([N+](=O)[O-])c(N3CCOCC3)n2)cc1	-28*	2	4	2	-10	0
Cc1cc(NC(=O)c2sc(Nc3cccc(C(F)(F)F)c3)nc2N)no1	.	-1	1	-6	0	.
COc1ccc(CNS(=O)(=O)c2ccc3c(c2)N(C(C)=O)CC(C)S3)cc1 (configuration not stated)	-1	22	-2	-3	-1	0
O=C1CSC(c2ccccc2)N1Nc1nc(N2CCOCC2)nc(N2CCOCC2)n1 (configuration not stated)	9	-5	.	22	.	43*
CCc1cc2c(nc1CC)CCCN2S(=O)(=O)c1c(C)noc1C	-43	.	.	.	.	43*
CC(C)NC(=O)Nc1ccc2c(c1)CC(=O)N([C@H](C)CO)C[C@H](C)[C@@H](CN(C)C(=O)Nc1ccc3c(c1)OCO3)O2	4	-2	100*	.	5	0
COc1ccc(NC(=O)COC(=O)c2cccc(S(=O)(=O)N(C)C)c2)cc1	5	.	2	17	-1	43*
O=C(C[C@@H]1C[C@H]2c3cc(NC(=O)Nc4ccccc4F)ccc3O[C@H]2[C@@H](CO)O1)NCc1ccc2c(c1)OCO2	-3	.	.	.	.	.
C=CCNC(=O)/C(C#N)=C/c1ccc2c(c1)OCCO2	-9	-6	.	-4	.	43*
Cc1ccc(S(=O)(=O)N[C@@H]2CC[C@@H](CC(=O)N3CCc4ccccc4C3)O[C@@H]2CO)cc1	-2	-18	7	.	11	0
O=C(Nc1ccccc1)ON=C1c2ccccc2-c2ccccc21	-35*	0	.	0	.	0
Cc1ccc(NC(=O)COC(=O)c2cccnc2Cl)cc1S(=O)(=O)N1CCOCC1	-25*	3	-1	3	4	0
O=C(NCCCN1CCCC1=O)c1cc(-c2ccc(F)cc2)nc2ccccc12	-20*	3	1	0	4	0
N#CC(CO)(Cc1ccc(OC(F)F)cc1)c1nc2ccccc2[nH]1 (configuration not stated)	-21*	.	.	-4	.	0
CC1=C(C(=O)OCC2CCCO2)C(c2coc3ccc(Cl)cc3c2=O)C2=C(CCCC2=O)N1 (configuration not stated)	-8	-12	1	1	0	0
CC(=O)NC(c1ccc(C)cc1)c1cc([N+](=O)[O-])c2cccnc2c1O (configuration not stated)	-25*	.	.	-2	.	0
SMILES	Ecoli rRNA inh	PGC1a acetyl inh	Cneo AK release	Vif inh	PglD DTNB	FGF22 binding
CSc1ncccc1C(=O)NCC1CCCCC1	16	.	-1	5	-7	0
COc1cc(NC(=O)c2ccccc2)ccc1NC(=O)c1cc2ccccc2o1	11	8	-1	1	-7	0
Cc1ccc(NC(=S)/C(=C(\[O-])c2ccc(F)cc2)[n+]2ccccc2)cc1	-25*	6	.	-6	.	0
CNCc1sccc1C	10	.	.	-3	.	43*
O=C(c1c[nH]c2ccccc12)C(Cl)c1ccccc1 (configuration not stated)	-24*	.	-3	26	-1	0
COCC(=O)N1[C@H](C(=O)NCc2ccccc2)[C@@H](CO)[C@@H]2Cn3c(cccc3=O)[C@@H]21	1	.	-2	.	0	0
COc1ccc(C(=O)NNC(=O)c2ccccn2)cc1	7	.	.	2	.	44*
COc1ccccc1NC(=S)N(CCCN(C)C)Cc1cc2cc3c(cc2[nH]c1=O)OCO3	12	.	.	-3	.	44*
Cc1noc(C)c1S(=O)(=O)N(C)C[C@H]1Oc2ccc(NC(=O)Nc3ccc4c(c3)OCO4)cc2CC(=O)N([C@H](C)CO)C[C@@H]1C	0	11	-1	.	1	0
CCOC(=O)c1ccc(NC(=O)N2CCN(C(=O)C3CCCO3)CC2)cc1 (configuration not stated)	.	.	.	2	.	43*
Oc1ccc(CN2CCN(Cc3ccccc3)CC2)c2cccnc12	.	0	-2	9	-7	.
CO[C@@H]1CN(C)C(=O)c2ccc(NC(C)=O)cc2OC[C@@H](C)N(C(=O)c2ccccn2)C[C@H]1C	1	11	95*	.	-4	0
O=C(C[C@H]1C=C[C@H](NC(=O)Nc2ccc(C(F)(F)F)cc2)[C@H](CO)O1)NCCN1CCCC1	0	-15	-2	.	-3	0
O=C(COC(=O)c1cccc(O)c1)Nc1ccc(OC(F)F)cc1	-25*	.	.	-4	.	42
C[C@H](CO)N1C[C@H](C)[C@H](CN(C)S(=O)(=O)c2ccccc2)Oc2ccc(NS(=O)(=O)c3ccc(F)cc3)cc2C1=O	2	1	104*	.	2	0
CC(C)C#Cc1cnc2c(c1)C(=O)N([C@@H](C)CO)C[C@H](C)[C@H](CN(C)C(=O)c1ccccc1F)O2	4	-7	-3	.	0	0
Cc1noc(C)c1NC(=O)Nc1ccc2c(c1)C(=O)N([C@H](C)CO)C[C@H](C)[C@@H](CN(C)C(=O)Nc1ccc(F)cc1)OCCCC[C@@H](C)O2	-2	6	-2	.	-2	0
COc1ccc(S(=O)(=O)N(C)C[C@@H]2Oc3c(NC(=O)C4CCOCC4)cccc3C(=O)N([C@H](C)CO)C[C@H]2C)cc1	4	6	57	.	-1	0
COC(=O)C[C@@H]1CC[C@H]2[C@H](COc3ccc(NC(=O)NC(C)C)cc3C(=O)N2C)O1	3	1	1	.	5	0
CC(C)CC#Cc1ccc2c(c1)O[C@H](CN(C)CC1CCOCC1)[C@H](C)CN([C@H](C)CO)S2(=O)=O	7	-3	14	.	3	0
O=C(C[C@H]1C[C@@H]2c3cc(NC(=O)NC4CCCC4)ccc3O[C@@H]2[C@@H](CO)O1)NCc1ccc(Oc2ccccc2)cc1	-10	-6	2	.	2	0
COc1cc2c(cc1NC(=O)c1ccco1)CCCC2	-32*	-5	0	.	3	0
Cc1nnc(N/N=C/c2ccccc2C(F)(F)F)n1N	-4	3	-1	11	-4	0
COc1ccc(/C=N/NC(=O)c2snnc2C)c(OC)c1OC	9	3	-1	-1	-1	43*
